Experimental data from ChEMBL document CHEMBL4513216, “Probing the Open Global Health Chemical Diversity Library for Multistage-Active Starting Points for Next-Generation Antimalarials” (ACS Infect Dis, 2020).

Experiment: Toxicity liver stage against HepG2, at 10uM
Format: cell-based
Parameters: test concentration 10 uM, cell line HepG2-A16-CD81EGFP
Conditions: human, HepG2-A16-CD81EGFP cells; read-out: INHIBITION
Method in brief: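 Uninfected HepG2-A16-CD81EGFP cells, 3 × 10^3 per well, 1536-well, plated on prespotted compound at 10 μM final, parasite-free screening media added to match infected plates; puromycin 10 μM positive, DMSO 0.5% negative; run in parallel with 48 h PbLuc assay at 37 °C, 5% CO2; viability by CellTiter-Glo luminescence, normalized to controls.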

Structure (SMILES)	cytotoxicity at 10 µM [%]
CCOCC(=O)NCC(C)(O)c1cc(C)oc1C (stereo not given)	1.85
Cc1nc(S(=O)(=O)N2CCC3(CCCCC3)C2)cn1C	-4.2
Cc1cc(-c2nc(C3(NC(=O)OC(C)(C)C)CCC3)no2)on1	5.98
CCN(c1ccc(C(=O)N(Cc2cnn(C)c2)C(C)C)cn1)C(C)C	16.2
Cc1cc(C(=O)N2CCS(=O)(=O)CC2)c(C)o1	-16.8
COc1ccccc1OCC(=O)Nc1ncccc1OC(F)F	7.25
Cc1nc(Cn2c3c(ccc2=O)CC(NC(N)=O)CC3)cs1 (stereo not given)	9.79
CC(=O)c1ccccc1-c1cc(C(=O)O)cc(S(=O)(=O)NC(C)C)c1	0.476
Cc1nc(-c2ccncc2)ncc1C(C)NC(=O)C1=NN(C)C(=O)CC1 (stereo not given)	-0.205
O=C(CN1CCOCC1)N1CCC2(CCCN(C3CCOCC3)C2=O)C1 (stereo not given)	-129
O=C(NCC1(O)CCCCC1)c1coc(COc2cccc(F)c2)n1	-136
Cc1cc(C[C@@H]2COC[C@@H]2NC(=O)CCN2Cc3ccccc3C2)on1	3.86
CCOCc1nc2c(c(N3CC=CC3)n1)CCN(CC1CC1)CC2	-21.2
Cc1ccccc1N1CC(C)N(Cc2ccc(C)c(F)c2F)CC1=O (stereo not given)	-1.66
Cc1cc(N2C[C@H](C3CC3)[C@@H](N)C2)nc(N2CCCCC2)n1	-15.6
CC(C)Cc1noc(CN(C)c2cc(N(C)C)ncn2)n1	-0.75
Nc1nc(CCC(=O)N2C[C@@H](CN3CCCC3)C[C@H](CO)C2)n[nH]1	-0.445
CCN1CC2(CCC1=O)CCN(Cc1cccc(OC(F)F)c1)CC2	-16.5
c1ccc2c(c1)cnn2CCCNC1CCOC2(CCOCC2)C1 (stereo not given)	-7.35
O=C(NC1CCC1)c1cccc(S(=O)(=O)NCc2nc(C3CC3)no2)c1	-0.0264
Cc1cnn(C(C)C(=O)NCC2CCN(c3cnn(C)c(=O)c3)CC2)c1 (stereo not given)	2.81
Cc1cc2ccccc2n1CCC(=O)N1CCC[C@H]1C(N)=O	-0.338
O=C(NCC1CCS(=O)(=O)C1)c1ccc2cccc(Cl)c2n1 (stereo not given)	-10.1
CCc1cc(N(C)Cc2noc(C(C)C)n2)nc(N2CCOCC2)n1	0.515
CC(C)N1CCC(CC(=O)N2CCCCC2CCn2cccn2)CC1 (stereo not given)	-3.77
O=C1CC2(CCCC2)CC(=O)N1Cc1nc2ncccn2n1	2.49
c1ccc2c(c1)CC(Cc1cc(N3CCCC3)cnn1)CCO2 (stereo not given)	-5.5
Cc1ccc(OC2(C(=O)NC(C)Cc3ccsc3)CCNCC2)cc1 (stereo not given)	-15.4

Structure (SMILES)	cytotoxicity at 10 µM [%]
CC(C)C(C)n1nccc1NC(=O)Cn1cnc2ccccc21 (stereo not given)	10.8
COc1ccc([C@@H]2CN(c3cnccn3)C[C@H]2N(C)C)cc1	6.55
Cc1cc(C)c2nc(CN3CCC(CN)C3)cc(O)c2c1 (stereo not given)	-14.8
Cn1ncc(NC(=O)c2noc3c2CCCC3)c1C(=O)N1CCCCC1	-13.4
COc1ccccc1CNC(=O)C[S+]([O-])Cc1cc(C)on1 (stereo not given)	-4.92
Cc1cnn(CC2CCCN2C(=O)c2c(C)noc2C(C)C)c1 (stereo not given)	-0.502
Cc1cnn(C2CCCN(C(=O)Cc3cn4ccsc4n3)C2)c1 (stereo not given)	-4.89
CCc1noc(CNCCn2cc(C)cn2)n1	-2.54
CCC(O)CN1CCN(C(=O)c2ccc3c(c2)COC3)CC1 (stereo not given)	-6.58
c1cncc(-c2noc(CN3CCCC3Cn3cccn3)n2)c1 (stereo not given)	-4.74
Cc1cnn(CC2CCCN2C(=O)Cc2cccs2)c1 (stereo not given)	-0.704
Cc1ccc(C(=O)N2CCN(C(=O)Cc3ccccn3)CC2)c(C)c1	-4.74
CC(NC(=O)NCCCN(C)S(C)(=O)=O)c1cccnc1 (stereo not given)	-12.5
Cc1ccc(CNC(=O)CCNS(C)(=O)=O)cc1	-5.07
O=C(c1cnc(-c2ccccn2)s1)N1CCCC1Cn1cccn1 (stereo not given)	-5
COc1ccccc1C(=O)NC(CC(=O)O)c1cccs1 (stereo not given)	-0.337
CN(C)CCCN(Cc1cnn(C)c1)Cc1ccco1	2.36
COCCN1C[C@@H](C)[C@@]2(COCCN(C(=O)c3ccncc3)C2)C1	5.71
COCCN1C[C@@H]2CN(Cc3ccoc3)CCC[C@]2(C(=O)O)C1	-139
c1cncc(COCc2nnn3c2CN(Cc2ccsc2)CC3)c1	6.4
O=C(NCc1cn2c(n1)CN(Cc1ccccn1)CC2)C1CCC1	7.49
O=C(NCc1ccccn1)[C@@H]1COC[C@H]2CN(c3ncccn3)C[C@H]21	7.31
CN1CCN([C@@H]2CCN(C3CCOCC3)[C@H]2Cc2cnn(C)c2)CC1	5.07
CNC(=O)c1cc2c(nc1NCC1CC1)CCN(S(C)(=O)=O)CC2	5.57
Cc1ccc(CN2Cc3nccn3CC(Cn3cncn3)C2)s1 (stereo not given)	-141
CC1CCC(n2cc3nc(N)[nH]cc-3c2=O)CC1 (stereo not given)	-0.0237
Cc1nc(=O)c(CC(=O)N2C[C@H]3CC[C@@H](C2)N(CC2CCC2)C3)c[nH]1	1.43
